According to paper PMC4653337 (Pharmacognosy Magazine, 2015):
In brackets after ≈: the same amount, converted by molar mass. Several values for one entry are separate records, joined by “and”; a condition that tells them apart may be missing. Equal entries are not always repeated. Structures can show the parent of a compound that is named as a salt. Where two headings read alike, the source gives them in different places.

Experiments:
[1] = tested on: A549 cells; settings: A549, 48 h treatment; ref 10 (Lee et al.); cited from earlier work
[2] = tested on: A549 human lung cancer cell line; assay: Sulforhodamine B; format: cell-based; settings: read-out: Growth inhibition, IC50
Outline: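 SRB growth assay. A549 cells were grown in RPMI 1640 with 10% FBS, 2% penicillin/streptomycin and 1% amphotericin B, then seeded at 8,000 per well overnight. Cells were exposed 24, 48 or 72 h to graded test compound (0.5% DMSO final; reference drug alongside). Cells were fixed in cold 40% TCA for 1 h at 4°C and stained with 0.4% SRB for 30 min. Dye was solubilised in 10 mM Tris pH 10.5 and read at 492 nm. IC50 came from % inhibition dose-response curves.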

[3] = tested on: MRC-5 human lung fibroblast; assay: Sulforhodamine B; format: cell-based; settings: for IC50: Homo sapiens, read-out: Growth inhibition, IC50
Outline: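 SRB growth assay. MRC-5 fetal lung fibroblasts were grown in MEM with 10% FBS and 1% penicillin/streptomycin at 37°C, 5% CO2, then seeded at 8,000 per well overnight. Cells were exposed 24, 48 or 72 h to graded test compound (0.5% DMSO final). Cells were fixed in cold 40% TCA at 4°C, stained with 0.4% SRB, solubilised in 10 mM Tris pH 10.5 and read at 492 nm. IC50 came from % inhibition versus concentration curves.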

[4] = tested on: caspase-8 in A549 cells; assay: Caspase-8 activity; format: cell-based, human; settings: A549, 12, 24, 48 h; highest RLU at 14 μM at 24 h and 48 h
[5] = tested on: A549 cells; assay: Cell cycle analysis; format: cell-based, human; settings: 72 h; for percentage of cells at S phase: 0 μM 8.94 ± 0.23%
Outline: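 After 72 h of test compound, adherent and floating A549 cells were pooled and fixed in 70% ethanol overnight. Cells were stained 30 min at room temperature with 50 μg/ml PI, 50 μg/ml RNase, 0.1% Triton X-100 and 1 mg/ml sodium citrate (final). DNA content was read by flow cytometry and modelled into sub-G1, G1, S and G2/M fractions. Runs were done at least twice in triplicate; one-way ANOVA/Tukey versus control.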

[6] = tested on: MDA-MB-435 breast cancer cells; settings: MDA-MB-435, 5–50 µM for 24 h; cited from earlier work
[7] = tested on: A549 cells; assay: Mitochondrial membrane potential assay; format: cell-based, human; settings: A549, 14, 28, 42 μM, 72 h, dose-dependent
Outline: (§1)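 A549 cells in RPMI 1640 with 10% FBS, 37°C, 5% CO2. Test compound in DMSO, 0.5% DMSO final. Annexin: 2.4 × 10^5 cells/well adhered overnight, 72 h exposure, 1 × 10^5 cells stained with FITC-annexin V and PI, 10,000 events per replicate. JC-1: 72 h, 15 min dye, red aggregate (FL2-A) vs green monomer (FL1-A). Mean ± SEM; at least two runs in triplicate.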

[8] = Mitochondrial membrane potential assay; format: cell-based, human; settings: human, A549 cells, Population of viable cells (P5 region, high Δψm), A549, 42 μM, untreated 91.42 ± 0.36%
Outline: as §1

[9] = tested on: caspase-9 in A549 cells; assay: Caspase-9 activity; format: cell-based, human; settings: A549, 12, 24, 48 h; highest RLU at 14 μM at 24 h and 48 h
[10] = tested on: mice; settings: cited from earlier work
[11] = tested on: A549 cells; assay: DNA fragmentation by TUNEL assay; format: cell-based, human; settings: 72 h, negative control 4.27 ± 0.13%
[12] = tested on: A549 cells; assay: Annexin V-FITC/PI staining, flow cytometry; format: cell-based, human; settings: 72 h; for percentage of early apoptotic cells (Annexin V-FITC+ PI-): negative control 1.42 ± 0.47%; for population of late apoptotic or secondary necrotic cells (Annexin V-FITC+ PI+): negative control 1.80 ± 0.30%
Outline: as §1

[13] = tested on: A549 cells; assay: Phase contrast microscopy; format: cell-based, human; settings: A549, 14, 28, 42 μM, 72 h
[14] = tested on: caspase-3 in A549 cells; assay: Caspase-3 activity; format: cell-based, human; settings: A549, 12, 24, 48 h
[15] = tested on: breast cancer xenografts; settings: breast cancer xenografts in nude mice; ref 24 (Monteiro et al.); cited from earlier work
[16] = tested on: benign prostatic hyperplasia (BPH-1) epithelial cell line; settings: BPH-1, 10 µM and 20 µM for 48 h; cited from earlier work
[17] = tested on: HCT-116 human colon cancer cells; settings: cited from earlier work
[18] = tested on: DNA topoisomerase I (Top 1); settings: cited from earlier work

For COc1cccc2c1C(=O)c1c(O)c3c(c(O)c1C2=O)C[C@@](O)(C(=O)CO)C[C@@H]3O[C@H]1C[C@H](N)[C@H](O)[C@H](C)O1 [Doxorubicin, Doxorubicin hydrochloride, reference compound], the “IC50 (cytotoxic effects on A549)” value [1] is listed as 0.5 µg/mL, the IC50 ([2]; A549, 24 h) is listed as 2.85 ± 0.2 µM and the IC50 ([2]; A549, 48 h) is listed as 0.22 ± 0.03 µM. The IC50 ([2]; A549, 72 h) was 0.02 ± 0.02 µM, the IC50 ([3]; MRC5, 24 h) was 5.71 ± 0.55 µM and the IC50 ([3]; MRC5, 48 h) was 2.01 ± 0.04 µM. It also gave an IC50 ([3]; MRC5, 72 h) of 1.09 ± 0.1 µM.
In the case of COc1cc(O)c(CC=C(C)C)c(O)c1C(=O)/C=C/c1ccc(O)cc1 [Xanthohumol, 2', 4, 4'-trihydroxy-3'-prenyl-6'-methoxychalcone], the “IC50 (cytotoxic effects on A549)” value [1] is given as 4.3 µg/mL (≈ 12.1 µM), the “Caspase-8 activity (RLU)” value [4] is given as “significantly increased” and the “percentage of cells at S phase” value ([5]; A549, 14 μM) is given as 12.34 ± 1.09%. For the same molecule, the “percentage of cells at S phase” value ([5]; A549, 28 μM) was 16.43 ± 1.52%, the “percentage of cells at S phase” value ([5]; A549, 42 μM) was 46.95 ± 2.03% and the “Effect on sub G1 population” value ([5]; A549, increasing concentration) was “increased the percentage of cells arrested at sub G1 peak”. The Cell cycle effect [6] was “S phase arrest”, the “Effect on mitochondrial membrane potential (Δψm)” value [7] was “significantly reduced” and the viability at 72 h, 42 µM [8] was 2.88 ± 0.62%. For the same molecule, the “Caspase-9 activity (RLU)” value [9] was “significantly increased”, the “Organ function and homeostasis” value ([10]; feeding, ref 6 (Dorn et al.)) was “did not impair organ function and homeostasis” and the “Hematological and biochemical blood analyses versus control group” value ([10]; oral administration, ref 25 (Vanhoecke et al.)) was “no difference in hematological and biochemical blood analyses”. For the same molecule, the “percentage of cells with DNA fragmentation” value ([11]; A549, 28 μM) was 34.7 ± 0.30%, the “percentage of cells with DNA fragmentation” value ([11]; A549, 42 μM) was 39.2 ± 0.15% and the “percentage of early apoptotic cells (Annexin V-FITC+ PI-)” value (from here on “percentage of early apoptotic cells”) ([12]; A549, 14 μM) was 2.72 ± 0.59%. For the same molecule, the “population of late apoptotic or secondary necrotic cells (Annexin V-FITC+ PI+)” value (“population … (Annexin V-FITC+ PI+)” below) ([12]; A549, 14 μM) was 4.90 ± 0.85%, the “percentage of early apoptotic cells” value ([12]; A549, 28 μM) was 26.08 ± 1.50% and the “population … (Annexin V-FITC+ PI+)” value ([12]; A549, 28 μM) was 17.05 ± 3.12%. For the same molecule, the “percentage of early apoptotic cells” value ([12]; A549, 42 μM) was 34.42 ± 4.41%, the “population … (Annexin V-FITC+ PI+)” value ([12]; A549, 42 μM) was 33.27 ± 3.55% and the IC50 ([2]; A549, 24 h) was 74.1 ± 1.98 µM. For the same molecule, the IC50 ([2]; A549, 48 h) was 25.5 ± 0.3 µM, the IC50 ([2]; A549, 72 h) was 13.5 ± 0.82 µM and the Morphological changes [13] was “atrophy, size shrinkage, decrease in cell number, and detachment of cells”. The “Caspase-3 activity (RFU)” value [14] was “RFU values increased as concentration and treatment time increased”, the “In vivo antitumor effects on isolated tumors” value [15] was “decrease in tumor-surrounding inflammatory cells and a large central necrosis” and the Cell cycle effect [16] was “S phase arrest”. For the same molecule, the Caspase activation [17] was “Activation of all caspase-3, -8, and -9”, the IC50 ([3]; MRC5, 24 h) was > 282 µM and > 100 µg/mL and the IC50 ([3]; MRC5, 48 h) was 149 ± 4.96 µM. For the same molecule, the IC50 ([3]; MRC5, 72 h) was 94.4 ± 1.77 µM, the “Toxicity to normal cells (MRC-5) versus cancer cells (A549)” value ([3]; comparison of IC50 values on MRC-5 and A549, SRB assay) was “less toxic to normal cells compared to cancer cells” and the “Effect on DNA topoisomerase I (Top 1) activity” value [18] was “inhibition of DNA topoisomerase I (Top 1) activity”.
